Measurements as given in ChEMBL document CHEMBL3627647, “Antibacterial properties of 3-(phenylsulfonyl)-2-pyrazinecarbonitrile” (Bioorg Med Chem Lett, 2015).
Values after ≈ are worked out from the molar mass of the structure shown. Active and inactive are the calls of the source. The rule behind the calls is not given here. Peptide text beside a SMILES is read from it. * marks the point of attachment. βNA = c1ccc2cc(N*)ccc2c1

What was measured:
Klebsiella pneumoniae [1] = assay: Antibacterial activity against Klebsiella pneumoniae ATCC 77326 after overnight incubation by microplate checkerbroad assay in presence of polymyxin B; type: functional
Method in brief: (§1)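 Microplate checkerboard: PSPC at final 1–64 µg/mL crossed with polymyxin B at final 0.063–64 µg/mL; minimum growth-inhibiting concentrations alone and in combination determined and used to calculate FIC index.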

Acinetobacter baumannii [2] = assay: Antibacterial activity against Acinetobacter baumannii ATCC 17978 after overnight incubation by microplate checkerbroad assay in presence of polymyxin B; type: functional; method in brief: as §1
[3] = Toxicity in HEK293 cells assessed as cell survival rate up to 2 ug/ml after 24 hrs by WST-1 assay relative to control; type: cell-based; conditions: human, read-out: Survival
Method in brief: (§2)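 HEK-293 cells treated with serial dilutions (1–64 µg/mL); rotenone as positive control. Viability read spectrophotometrically from conversion of WST-1 to formazan.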

[4] = Toxicity in HEK293 cells assessed as cell survival rate at 64 ug/ml after 24 hrs by WST-1 assay relative to control; type: cell-based; conditions: human, read-out: Survival; method in brief: as §2
HEK293 [5] = assay: Toxicity in HEK293 cells assessed as decrease in cell survival rate after 24 hrs by WST-1 assay; type: cell-based; conditions: human, hek293, 24 h
Method in brief: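 HEK-293 cells treated with serial dilutions over 1–64 µg/mL; rotenone as positive control; viability read spectrophotometrically from WST-1 conversion to formazan by viable cells.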

[6] = Hemolytic activity in sheep erythrocytes at 0.063 to 64 ug/ml after 1 hr; type: ADME, cell-based, Ovis aries; conditions: erythrocyte
Method in brief: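 Sheep red blood cells exposed 1 hour to serial dilutions (0.063–64 µg/ml); Triton X-100 at 0.001–1% as positive control; hemolysis scored visually and confirmed by absorbance at 540 nm.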

HEK293 [7] = assay: Toxicity in HEK293 cells assessed as mortality rate at 4 ug/ml after 24 hrs by WST-1 assay relative to control; type: cell-based; conditions: human, hek293, 24 h; method in brief: as §2
Staphylococcus aureus [8] = assay: Antibacterial activity against methicillin-resistant Staphylococcus aureus MW2 infected in young adult stage of Caenorhabditis elegans glp-4(bn2);sek-1 (km4) assessed as prolongation of survival after 5 days by Sytox Orange staining-based bright field microscopic analysis; type: functional; conditions: MW2, 120 h, read-out: MEC
Method in brief: (§3)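 Young adult C. elegans glp-4(bn2);sek-1(km4) co-inoculated in 384-well plates with MRSA MW2 and 2-fold serial dilutions (0.78–100 µg/mL). DMSO ≤1%; 1% DMSO was the negative control and vancomycin the positive control. Dead worms were stained with Sytox Orange and imaged with brightfield. Survival = fraction of worm area not fluorescent.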

Staphylococcus aureus [9] = assay: Ratio of MIC for methicillin-resistant Staphylococcus aureus MW2 to MEC for methicillin-resistant Staphylococcus aureus MW2 infected in young adult stage of Caenorhabditis elegans glp-4(bn2);sek-1 (km4); type: functional
Method in brief: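 The MW2 MIC was measured in Müller-Hinton broth. For the MEC, young adult glp-4(bn2);sek-1(km4) worms were co-inoculated with MW2 in 384-well plates with 2-fold dilutions (0.78–100 µg/mL), with DMSO at or below 1%. Dead worms were stained with Sytox Orange. Survival was taken as […] per well.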

Staphylococcus aureus [10] = assay: Antibacterial activity against methicillin-resistant Staphylococcus aureus MW2 infected in young adult stage of Caenorhabditis elegans glp-4(bn2);sek-1 (km4) assessed as prolongation of survival at 0.78 to 25 ug/ml after 5 days by Sytox Orange staining-based bright field microscopic analysis relative to control; type: functional; method in brief: as §3
Staphylococcus aureus [11] = assay: Antibacterial activity against methicillin-resistant Staphylococcus aureus MW2 infected in young adult stage of Caenorhabditis elegans glp-4(bn2);sek-1 (km4) assessed as prolongation of survival at 50 ug/ml after 5 days by Sytox Orange staining-based bright field microscopic analysis relative to control; type: functional; conditions: MW2, 120 h; method in brief: as §3
Staphylococcus aureus [12] = assay: Antibacterial activity against methicillin-resistant Staphylococcus aureus MW2 infected in young adult stage of Caenorhabditis elegans glp-4(bn2);sek-1 (km4) assessed as prolongation of survival at 100 ug/ml after 5 days by Sytox Orange staining-based bright field microscopic analysis relative to control; type: functional; conditions: MW2, 120 h; method in brief: as §3
Caenorhabditis elegans = assay: Toxicity in Caenorhabditis elegans glp-4(bn2);sek-1 (km4) after 5 days by Sytox Orange staining-based bright field microscopic analysis; type: organism-based; conditions: in vivo, 120 h
Method in brief: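 Young adult C. elegans glp-4(bn2);sek-1(km4) co-inoculated in 384-well plates with MRSA strain MW2 and 2-fold serial dilutions (0.78–100 µg/mL), DMSO ≤1%; dead worms stained with Sytox Orange, survival from fluorescent worm area relative to total worm area.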

Enterococcus faecium = assay: Antibacterial activity against Enterococcus faecium E007 after overnight incubation by broth microdilution method; type: functional
Staphylococcus aureus [13] = assay: Antibacterial activity against methicillin-resistant Staphylococcus aureus MW2 after overnight incubation by broth microdilution method; type: functional
Method in brief: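 Broth microdilution MIC against MRSA MW2 in Müller-Hinton broth.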

Klebsiella pneumoniae [14] = assay: Antibacterial activity against Klebsiella pneumoniae ATCC 77326 after overnight incubation by broth microdilution method; type: functional
Acinetobacter baumannii [15] = assay: Antibacterial activity against Acinetobacter baumannii ATCC 17978 after overnight incubation by broth microdilution method; type: functional
Pseudomonas aeruginosa [16] = assay: Antibacterial activity against Pseudomonas aeruginosa PA14 after overnight incubation by broth microdilution method; type: functional
Enterobacter sp. [17] = assay: Antibacterial activity against Enterobacter sp. KCTC 2625 after overnight incubation by broth microdilution method; type: functional
Staphylococcus aureus [18] = assay: Bactericidal activity against methicillin-resistant Staphylococcus aureus MW2 at 40 ug/ml measured for 4 hrs by time-kill assay; type: functional
Staphylococcus aureus [19] = assay: Bactericidal activity against methicillin-resistant Staphylococcus aureus MW2 after overnight incubation; type: functional
Staphylococcus aureus [20] = assay: Ratio of MBC to MIC for methicillin-resistant Staphylococcus aureus MW2; type: functional
Klebsiella pneumoniae [21] = assay: Antibacterial activity against Klebsiella pneumoniae ATCC 77326 after overnight incubation by broth microdilution method in presence of 64 ug/ml efflux pump inhibitor PAbetaN; type: functional
Acinetobacter baumannii [22] = assay: Antibacterial activity against Acinetobacter baumannii ATCC 17978 after overnight incubation by broth microdilution method in presence of 64 ug/ml efflux pump inhibitor PAbetaN; type: functional
Pseudomonas aeruginosa [23] = assay: Antibacterial activity against Pseudomonas aeruginosa PA14 after overnight incubation by broth microdilution method in presence of 64 ug/ml efflux pump inhibitor PAbetaN; type: functional
Enterobacter sp. [24] = assay: Antibacterial activity against Enterobacter sp. KCTC 2625 after overnight incubation by broth microdilution method in presence of 64 ug/ml efflux pump inhibitor PAbetaN; type: functional
Klebsiella pneumoniae [25] = assay: Ratio of MIC for Klebsiella pneumoniae ATCC 77326 in absence of 64 ug/ml efflux pump inhibitor PAbetaN to MIC for Klebsiella pneumoniae ATCC 77326 in presence of 64 ug/ml efflux pump inhibitor PAbetaN; type: functional
Acinetobacter baumannii [26] = assay: Ratio of MIC for Acinetobacter baumannii ATCC 17978 in absence of 64 ug/ml efflux pump inhibitor PAbetaN to MIC for Acinetobacter baumannii ATCC 17978 in presence of 64 ug/ml efflux pump inhibitor PAbetaN; type: functional
Pseudomonas aeruginosa [27] = assay: Ratio of MIC for Pseudomonas aeruginosa PA14 in absence of 64 ug/ml efflux pump inhibitor PAbetaN to MIC for Pseudomonas aeruginosa PA14 in presence of 64 ug/ml efflux pump inhibitor PAbetaN; type: functional
Enterobacter sp. [28] = assay: Ratio of MIC for Enterobacter sp. KCTC 2625 in absence of 64 ug/ml efflux pump inhibitor PAbetaN to MIC for Enterobacter sp. KCTC 2625 in presence of 64 ug/ml efflux pump inhibitor PAbetaN; type: functional
Klebsiella pneumoniae [29] = assay: Antibacterial activity against Klebsiella pneumoniae ATCC 77326 after overnight incubation by microplate checkerbroad assay in presence of PSPC; type: functional, organism-based; method in brief: as §1
Acinetobacter baumannii [30] = assay: Antibacterial activity against Acinetobacter baumannii ATCC 17978 after overnight incubation by microplate checkerbroad assay in presence of PSPC; type: functional, organism-based
Method in brief: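 Checkerboard microplate growth inhibition. PSPC at final 1–64 µg/mL combined with polymyxin B at final 0.063–64 µg/mL. The lowest concentrations inhibiting growth alone and in combination were used to calculate the FIC index.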

Klebsiella pneumoniae [31] = assay: Antibacterial activity against Klebsiella pneumoniae ATCC 77326 assessed as growth inhibition at 64 ug/ml after overnight incubation by broth microdilution method; type: functional, organism-based
Acinetobacter baumannii [32] = assay: Antibacterial activity against Acinetobacter baumannii ATCC 17978 assessed as growth inhibition at 64 ug/ml after overnight incubation by broth microdilution method; type: functional, organism-based
Pseudomonas aeruginosa [33] = assay: Antibacterial activity against Pseudomonas aeruginosa PA14 assessed as growth inhibition at 64 ug/ml after overnight incubation by broth microdilution method; type: functional, organism-based
Enterobacter sp. [34] = assay: Antibacterial activity against Enterobacter sp. KCTC 2625 assessed as growth inhibition at 64 ug/ml after overnight incubation by broth microdilution method; type: functional, organism-based

N#Cc1nccnc1S(=O)(=O)c1ccccc1
fractional inhibitory concentration index (FICI) (Klebsiella pneumoniae [1]): 0.141 | MIC (Klebsiella pneumoniae [1]; Klebsiella pneumoniae, ATCC 77326): 1 µg/mL | fractional inhibitory concentration index (FICI) (Acinetobacter baumannii [2]): 0.375 | MIC (Acinetobacter baumannii [2]; Acinetobacter baumannii, ATCC 17978): 4 µg/mL | viability at 24 h [3]: 90% | viability at 24 h, 64 ug/ml [4]: 8.5% | Activity (HEK293 [5]): Dose-dependent effect | Activity [6]: Non-toxic | mortality (HEK293 [7]): 69% | minimal effective concentration (Staphylococcus aureus [8]): ≤ 0.78 µg/mL | Ratio (Staphylococcus aureus [9]): >=5 | Survival (Staphylococcus aureus [10]): >90% | survival at 50 µg/mL (Staphylococcus aureus [11]): 46% | survival at 100 µg/mL (Staphylococcus aureus [12]): 16% | Activity (Caenorhabditis elegans): Dose-dependent effect | MIC (Enterococcus faecium): 8 µg/mL (≈ 32.6 µM) | MIC (Staphylococcus aureus [13]): 4 µg/mL (≈ 16.3 µM) | MIC (Klebsiella pneumoniae [14]): 64 µg/mL (≈ 261 µM) | MIC (Acinetobacter baumannii [15]): 32 µg/mL (≈ 130 µM) | MIC (Pseudomonas aeruginosa [16]): > 64 µg/mL | MIC (Enterobacter sp. [17]): > 64 µg/mL | Activity (Staphylococcus aureus [18]): 100% | MBC (Staphylococcus aureus [19]): 16 µg/mL (≈ 65.2 µM) | Ratio (Staphylococcus aureus [20]): 4 | MIC (Klebsiella pneumoniae [21]): 8 µg/mL | MIC (Acinetobacter baumannii [22]): 4 µg/mL | MIC (Pseudomonas aeruginosa [23]): 16 µg/mL | MIC (Enterobacter sp. [24]): 8 µg/mL | Ratio (Klebsiella pneumoniae [25]): 8 | Ratio (Acinetobacter baumannii [26]): 8 | Ratio (Pseudomonas aeruginosa [27]): >4 | Ratio (Enterobacter sp. [28]): >8

POLYMYXIN B
MIC (Klebsiella pneumoniae [29]): 2 µg/mL | MIC (Acinetobacter baumannii [30]): 0.125 µg/mL | MIC (Klebsiella pneumoniae [14]): 16 µg/mL | MIC (Acinetobacter baumannii [15]): 0.5 µg/mL | MIC (Pseudomonas aeruginosa [16]): 2 µg/mL | MIC (Enterobacter sp. [17]): 32 µg/mL

CN[C@H](CC(C)C)C(=O)N[C@H]1C(=O)N[C@@H](CC(N)=O)C(=O)N[C@H]2C(=O)N[C@H]3C(=O)N[C@H](C(=O)N[C@H](C(=O)O)c4cc(O)cc(O)c4-c4cc3ccc4O)[C@H](O)c3ccc(c(Cl)c3)Oc3cc2cc(c3O[C@@H]2O[C@H](CO)[C@@H](O)[C@H](O)[C@H]2O[C@H]2C[C@](C)(N)[C@H](O)[C@H](C)O2)Oc2ccc(cc2Cl)[C@H]1O [VANCOMYCIN]
Survival (Staphylococcus aureus [10]): >90% | survival at 50 µg/mL (Staphylococcus aureus [11]): > 97% | survival at 100 µg/mL (Staphylococcus aureus [12]): > 97% | MIC (Enterococcus faecium): 4 µg/mL (≈ 2.76 µM)

N#Cc1nccnc1Sc1ccccc1
MIC (Enterococcus faecium): > 64 µg/mL | MIC (Staphylococcus aureus [13]): > 64 µg/mL | MIC (Klebsiella pneumoniae [14]): > 64 µg/mL | MIC (Acinetobacter baumannii [15]): > 64 µg/mL | MIC (Pseudomonas aeruginosa [16]): > 64 µg/mL | MIC (Enterobacter sp. [17]): > 64 µg/mL

N#Cc1nccnc1[S+]([O-])c1ccccc1 (stereo not drawn)
MIC (Enterococcus faecium): 8 µg/mL (≈ 34.9 µM) | MIC (Staphylococcus aureus [13]): 4 µg/mL (≈ 17.4 µM) | MIC (Klebsiella pneumoniae [14]): 64 µg/mL (≈ 279 µM) | MIC (Acinetobacter baumannii [15]): 32 µg/mL (≈ 140 µM) | MIC (Pseudomonas aeruginosa [16]): > 64 µg/mL | MIC (Enterobacter sp. [17]): > 64 µg/mL

N=C(N)NCCC[C@H](NC(=O)[C@@H](N)Cc1ccccc1)C(=O)Nc1ccc2ccccc2c1 (H-Phe-Arg-βNA)
growth inhibition (GI) (Klebsiella pneumoniae [31]): inactive | growth inhibition (GI) (Acinetobacter baumannii [32]): inactive | growth inhibition (GI) (Pseudomonas aeruginosa [33]): inactive | growth inhibition (GI) (Enterobacter sp. [34]): inactive
